ChEMBL document CHEMBL1138117, “Hybrid antibacterials. DNA polymerase-topoisomerase inhibitors” (J Med Chem, 2006)
In brackets after ≈: the same amount, converted by molar mass.

What was measured:
[1] = biological target: DNA polymerase III PolC-type (Bacillus subtilis (strain 168), UniProt P13267); test: Binding affinity to Bacillus subtilis DNA polymerase3C
Outline: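 Homogeneous recombinant B. subtilis pol IIIC was assayed in 96-well format on activated calf thymus DNA. Apparent Ki values were determined in a truncated assay lacking the competitor dGTP.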

[2] = system: Bacillus subtilis; test: Antibacterial activity against Bacillus subtilis BD54; format: functional
[3] = system: Staphylococcus aureus; test: Antibacterial activity against Staphylococcus aureus 25293; format: functional
[4] = system: Staphylococcus aureus; test: Antibacterial activity against Staphylococcus aureus smith; format: functional
[5] = system: Staphylococcus aureus; test: Antibacterial activity against methicillin resistant Staphylococcus aureus MRSA 1094; format: functional
[6] = system: Enterococcus faecalis; test: Antibacterial activity against Enterococcus faecalis 29212; format: functional
[7] = system: Enterococcus faecium; test: Antibacterial activity against Enterococcus faecium 19434; format: functional
[8] = system: Enterococcus faecium; test: Antibacterial activity against Vancomycin resistant Enterococcus faecium VRE 700802; format: functional
[9] = system: Escherichia coli; test: Antibacterial activity against Escherichia coli J53; format: functional
[10] = system: Mus musculus; test: Effect on survival of mice after ip infection with Staphylococcus aureus Smith; format: functional
Outline: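 Male Swiss-Webster mice (20–24 g) were given 10⁸ CFU of log-phase S. aureus Smith ip, grown in LB at 37 °C and washed in cold broth. A single iv tail-vein dose was given in DCP vehicle (10% DMA, 10% Cremophor EL in PBS, pH 9.5; 5 mL/kg) 15 min post-infection. Survival was scored at 72 h and ED50 derived.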

[11] = system: DNA gyrase (Bacillus subtilis); test: Inhibition of Bacillus subtilis gyrase activity
[12] = Cmax in mice at 100 mg/kg, iv; format: ADME, organism-based; design: dose 100 mg/kg, route intravenous; settings: Swiss Webster, mouse, in vivo
Outline: (§1)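 Male Swiss-Webster mice (20–24 g) got a single 100 mg/kg iv tail-vein bolus at 5 mL/kg in DCP vehicle (10% N,N-dimethylacetamide, 10% Cremophor EL in PBS, pH 9.5). Blood was taken from groups of 3 at various times. Plasma was quantified by C18 HPLC with MeCN:H₂O:NEt₃:AcOH (25:74.7:0.2:0.1), 1 mL/min, detection at 282 nm, against a spiked-plasma standard curve linear over 1–40 μg/mL.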

[13] = Tmax in mice at 100 mg/kg, iv; format: ADME, organism-based; design: dose 100 mg/kg, route intravenous; settings: Swiss Webster, mouse, in vivo; outline: as §1
[14] = Plasma concentration after 6 hrs in mice administered with 100 mg/kg, iv; format: ADME, organism-based; design: dose 100 mg/kg, route intravenous; settings: Swiss Webster, mouse; outline: as §1
[15] = biological target: DNA topoisomerase IV (Bacillus subtilis); test: Inhibition of Bacillus subtilis topoisomerase IV activity

Sequence of DNA polymerase III PolC-type (P13267 whole entry, the tested form may be a part): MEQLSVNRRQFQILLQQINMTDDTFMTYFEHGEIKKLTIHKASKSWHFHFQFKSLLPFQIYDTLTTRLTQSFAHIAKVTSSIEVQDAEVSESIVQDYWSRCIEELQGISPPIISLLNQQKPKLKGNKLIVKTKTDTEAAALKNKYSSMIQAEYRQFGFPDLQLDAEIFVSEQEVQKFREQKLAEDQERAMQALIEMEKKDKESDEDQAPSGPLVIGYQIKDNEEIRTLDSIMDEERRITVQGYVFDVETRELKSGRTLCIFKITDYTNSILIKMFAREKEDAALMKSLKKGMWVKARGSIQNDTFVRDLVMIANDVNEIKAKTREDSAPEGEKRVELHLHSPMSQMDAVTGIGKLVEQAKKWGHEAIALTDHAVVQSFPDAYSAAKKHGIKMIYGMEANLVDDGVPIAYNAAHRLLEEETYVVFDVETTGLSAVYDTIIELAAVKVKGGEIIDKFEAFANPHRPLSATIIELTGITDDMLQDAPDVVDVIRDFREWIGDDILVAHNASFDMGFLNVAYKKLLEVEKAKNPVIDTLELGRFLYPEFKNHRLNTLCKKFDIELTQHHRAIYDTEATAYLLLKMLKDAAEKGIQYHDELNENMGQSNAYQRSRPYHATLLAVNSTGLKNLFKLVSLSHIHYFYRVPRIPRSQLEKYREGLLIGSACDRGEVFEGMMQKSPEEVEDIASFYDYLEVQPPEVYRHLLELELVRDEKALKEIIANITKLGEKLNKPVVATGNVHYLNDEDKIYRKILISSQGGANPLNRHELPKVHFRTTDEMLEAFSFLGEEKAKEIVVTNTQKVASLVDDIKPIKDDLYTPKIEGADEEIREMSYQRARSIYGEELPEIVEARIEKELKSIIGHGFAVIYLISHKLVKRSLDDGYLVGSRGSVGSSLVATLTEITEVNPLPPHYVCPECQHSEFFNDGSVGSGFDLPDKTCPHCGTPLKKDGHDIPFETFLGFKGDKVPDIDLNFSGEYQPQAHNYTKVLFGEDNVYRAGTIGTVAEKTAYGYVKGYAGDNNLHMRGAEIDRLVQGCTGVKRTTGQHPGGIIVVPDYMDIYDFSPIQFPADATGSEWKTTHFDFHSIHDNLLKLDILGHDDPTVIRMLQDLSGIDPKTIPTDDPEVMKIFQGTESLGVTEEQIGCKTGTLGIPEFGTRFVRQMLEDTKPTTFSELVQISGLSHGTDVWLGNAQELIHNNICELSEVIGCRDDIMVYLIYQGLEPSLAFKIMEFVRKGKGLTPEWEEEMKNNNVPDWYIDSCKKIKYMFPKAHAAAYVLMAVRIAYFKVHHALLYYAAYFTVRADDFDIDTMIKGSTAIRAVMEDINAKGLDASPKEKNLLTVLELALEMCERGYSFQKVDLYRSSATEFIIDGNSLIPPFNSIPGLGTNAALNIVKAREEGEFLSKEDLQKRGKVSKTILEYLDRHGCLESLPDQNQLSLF

Compound | Ki ([1]; read-out: Ki) [nM] | MIC [2] [µg/mL] | MIC [3] [µg/mL] | MIC [4] [µg/mL] | MIC [5] [µg/mL] | MIC [6] [µg/mL] | MIC [7] [µg/mL] | MIC [8] [µg/mL] | MIC [9] [µg/mL] | ED50 [10] [mg/kg] | IC50 [11] [µg/mL] | MIC [10] [µg/mL] | Cmax [12] [µg/mL] | Tmax [13] [min] | concentration at 6 h [14] [µg/mL] | IC50 [15] [µg/mL] | Ki [1]
CCc1cc(Nc2cc(=O)n(CCCCCN3CCN(c4cc5c(cc4F)c(=O)c(C(=O)O)cn5C4CC4)CC3)c(=O)[nH]2)ccc1C | 19 | 0.313 (≈ 0.485 µM) | 1.25 (≈ 1.94 µM) | 1.25 (≈ 1.94 µM) | 2.5 (≈ 3.88 µM) | 0.625 (≈ 0.969 µM) | 1.25 (≈ 1.94 µM) | 1.25 (≈ 1.94 µM) | > 40 |  |  |  |  |  |  |  | 
CCc1cc(Nc2cc(=O)n(CCCCCN3CC4CCCN(c5cc6c(cc5F)c(=O)c(C(=O)O)cn6CC)C4C3)c(=O)[nH]2)ccc1C (stereo unspecified) | 37 | 2.5 (≈ 3.72 µM) | 10 (≈ 14.9 µM) | 5 (≈ 7.43 µM) | > 80 | 10 (≈ 14.9 µM) | 20 (≈ 29.7 µM) | 5 (≈ 7.43 µM) | > 80 |  |  |  |  |  |  |  | 
CCc1cc(Nc2cc(=O)n(CCCCN3CCN(c4cc5c(cc4F)c(=O)c(C(=O)O)cn5CC)CC3)c(=O)[nH]2)ccc1C |  | 0.313 (≈ 0.506 µM) | 1.25 (≈ 2.02 µM) | 1.25 (≈ 2.02 µM) | 2.5 (≈ 4.04 µM) | 0.625 (≈ 1.01 µM) | 0.625 (≈ 1.01 µM) | 0.625 (≈ 1.01 µM) | > 40 |  |  |  |  |  |  |  | 
CCc1cc(Nc2cc(=O)n(CCCCN3CCN(c4c(F)cc5c(=O)c(C(=O)O)cn(C6CC6)c5c4F)C[C@H]3C)c(=O)[nH]2)ccc1C | 7 |  |  |  | 1.25 (≈ 1.89 µM) | 1.25 (≈ 1.89 µM) | 2.5 (≈ 3.77 µM) | 1.25 (≈ 1.89 µM) | 5 (≈ 7.54 µM) | 20 | 11.7 (≈ 17.7 µM) |  |  |  |  |  | 
CCc1cc(Nc2cc(=O)n(CCCCN3CCN(c4c(F)cc5c(=O)c(C(=O)O)cn(C6CC6)c5c4F)C[C@@H]3C)c(=O)[nH]2)ccc1C | 4 |  | 0.625 (≈ 0.943 µM) |  |  | 1.25 (≈ 1.89 µM) | 1.25 (≈ 1.89 µM) | 0.625 (≈ 0.943 µM) | 20 (≈ 30.2 µM) | 15 | 9.2 (≈ 13.9 µM) |  |  |  |  |  | 
CCc1cc(Nc2cc(=O)n(CCCCN3CCN(c4c(F)cc5c(=O)c(C(=O)O)cn(C6CC6)c5c4OC)CC3)c(=O)[nH]2)ccc1C | 14 | 0.156 (≈ 0.236 µM) | 0.625 (≈ 0.946 µM) | 0.313 (≈ 0.474 µM) | 1.25 (≈ 1.89 µM) | 1.25 (≈ 1.89 µM) | 1.25 (≈ 1.89 µM) | 0.625 (≈ 0.946 µM) | > 40 | 25 |  |  |  |  |  |  | 
CCc1cc(Nc2cc(=O)n(CCCCN3CCN(c4cc5c(cc4F)c(=O)c(C(=O)O)cn5C4CC4)CC3)c(=O)[nH]2)ccc1C |  |  |  |  | 2.5 (≈ 3.96 µM) | 0.625 (≈ 0.991 µM) | 1.25 (≈ 1.98 µM) | 0.625 (≈ 0.991 µM) | > 40 |  | 28.4 (≈ 45 µM) | 0.41 (≈ 0.65 µM) | 213 | 5 | 0.62 | 22.9 (≈ 36.3 µM) | 
CCc1cc(Nc2cc(=O)n(CCCCN3CCN(c4nc5c(cc4F)c(=O)c(C(=O)O)cn5CC)CC3)c(=O)[nH]2)ccc1C |  | 0.313 (≈ 0.505 µM) |  |  | 2.5 (≈ 4.03 µM) | 1.25 (≈ 2.02 µM) | 1.25 (≈ 2.02 µM) | 0.625 (≈ 1.01 µM) | > 40 |  |  |  |  |  |  |  | 
CCc1cc(Nc2cc(=O)n(CCCCN3CCN(c4cc5c(cc4F)c(=O)c(C(=O)O)cn5C(C)(C)C)CC3)c(=O)[nH]2)ccc1C.Cl | 13 | 0.313 | 0.625 | 0.625 | 1.25 | 0.625 | 1.25 | 1.25 | > 40 |  |  |  |  |  |  |  | 
O=C(O)c1cn(C2CC2)c2cc(N3CCNCC3)c(F)cc2c1=O [CIPROFLOXACIN] |  |  | 0.313 (≈ 0.945 µM) |  | 20 (≈ 60.4 µM) |  |  | 80 (≈ 241 µM) | 0.313 (≈ 0.945 µM) |  | 1.9 (≈ 5.73 µM) |  |  |  |  |  | Not Active
CC(=O)NC[C@H]1CN(c2ccc(N3CCOCC3)c(F)c2)C(=O)O1 [LINEZOLID] |  | 0.625 (≈ 1.85 µM) | 1.25 (≈ 3.71 µM) | 2.5 (≈ 7.41 µM) | 1.25 (≈ 3.71 µM) | 1.25 (≈ 3.71 µM) | 2.5 (≈ 7.41 µM) | 1.25 (≈ 3.71 µM) | > 80 |  |  |  |  |  |  |  | Not Active
CCn1cc(C(=O)O)c(=O)c2ccc(C)nc21 [NALIDIXIC ACID] |  |  |  |  |  |  |  |  |  |  | 34.6 (≈ 149 µM) |  |  |  |  |  | 
CCn1cc(C(=O)O)c(=O)c2cc(F)c(N3CCNCC3)cc21 [NORFLOXACIN] |  | 0.313 (≈ 0.98 µM) |  |  | 40 (≈ 125 µM) | 2.5 (≈ 7.83 µM) | 10 (≈ 31.3 µM) | 80 (≈ 251 µM) | 1.25 (≈ 3.91 µM) |  |  |  |  |  |  |  | Not Active
C[C@@H]1CN(c2c(F)c(N)c3c(=O)c(C(=O)O)cn(C4CC4)c3c2F)C[C@H](C)N1 [SPARFLOXACIN] |  | < 0.078 | < 0.078 | < 0.078 | 10 (≈ 25.5 µM) | 5 (≈ 12.7 µM) | 1.25 (≈ 3.19 µM) | 80 (≈ 204 µM) | < 0.078 |  | 0.4 (≈ 1.02 µM) |  |  |  |  |  | Not Active
